Compound activity (PubChem)
Sampled rows, rich in hits. Any-hit rate of the full collection: about 3.1%.
OX1R antag-1: antagonists of human orexin 1 receptor (OX1R); O43613; OX1R-expressing cells, FRET antagonist read-out; inhibition, % at 6.6 µM; hit rate 1.8% among 330,000; AID 485270; in the data active = inhibition mostly above about 38%, no sharp cut-off; inactive = mostly below about 40%;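 note: 0% = agonist challenge alone and 100% = reference antagonist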
GalR3 antagonist: blocks the human galanin receptor 3 | inhibition, % at 3 µM | HEK293 GalR3-CNG cAMP membrane potential fluorescence; galR3 body fused to GalR1 C-terminus | hit rate 0.44% among 360,000 | O60755 | AID 651719;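 active = inhibition above the screen-wide average plus 3 SD, cut at about 13% in these data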;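 note: forskolin and galanin both at EC90 stimulate the cells; cAMP rise reported by CNG channel membrane potential dye signal; 0% = forskolin plus galanin with DMSO and 100% = forskolin alone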
Target sequence (O60755 1-299 limits assumed): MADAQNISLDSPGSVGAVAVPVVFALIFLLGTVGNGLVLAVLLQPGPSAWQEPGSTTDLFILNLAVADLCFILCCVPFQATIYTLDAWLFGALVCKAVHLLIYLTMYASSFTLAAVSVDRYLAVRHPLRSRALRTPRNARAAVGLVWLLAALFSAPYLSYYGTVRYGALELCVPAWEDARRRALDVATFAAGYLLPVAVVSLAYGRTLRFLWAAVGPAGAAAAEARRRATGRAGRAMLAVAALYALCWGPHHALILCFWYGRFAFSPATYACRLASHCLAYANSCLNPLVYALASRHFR
GPR7 antagonist: antagonists of human GPR7 (neuropeptides B/W receptor 1); AID 1861; GPR7-expressing cells, fluorescence antagonist assay; hit rate 1.1% among 290,000; inhibition, % at 4.4 µM; in the data active = inhibition above about 16%, passing the limit was not always enough;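 note: cells stimulated with the agonist NPW; 0% = agonist with vehicle and 100% = vehicle without agonist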
CHO parental Ca: signal in parental CHO cells, OX1R antagonist counter-screen; inhibition, % at 5.6 µM; parental CHO-K1, ATP-induced calcium, Fluo-8 fluorescence; hit rate 0.63% among 330,000;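 active = inhibition above that plate's mean sample inhibition plus 3 SD, cut at about 26% in these data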;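 note: 0% = ATP-challenged DMSO wells and 100% = DMSO wells without ATP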
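Assay system: untransfected parental CHO cell line. Also added: ATP agonist challenge. Dosing: one dose, 5.6 µM nominal. Measured by: Fluo-8 fluorescence. Read-out: % inhibition. Benchmarks: ATP wells versus no-ATP DMSO wells. Repeats: no replicates.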
OX1R antag-2: antagonists of human orexin 1 receptor. O43613. CHO/OX1R cells, Fluo-8 calcium fluorescence, orexin A. inhibition, % at 5 µM. hit rate 0.43% among 330,000. AID 434989;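 active = inhibition above its plate's threshold, mean inhibition of all tested compounds on the plate plus 3 SD, cut at about 37% in these data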;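 note: 0% = orexin A challenge wells and 100% = SB-334867-A antagonist wells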
OX1R Fluo8 conf: OX1R (human) antagonism, confirmed; shares compounds with OX1R antag-2; CHO/OX1R cells, orexin A calcium Fluo-8 fluorescence; inhibition, % at 5 µM; hit rate 38% among 1,100; in the data active = inhibition above about 29%;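 note: 0% = agonist challenge alone and 100% = reference antagonist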
CHO Ca counter: counter-screen for OX1R antagonists: effect in parental CHO cells; parental CHO-K1, ATP-induced calcium, Fluo-8 fluorescence; inhibition, % at 5.6 µM; shares compounds with OX1R antag-2; hit rate 9.3% among 1,100;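 active = inhibition above a per-plate limit, the mean inhibition of that plate's test compounds plus 3 SD, cut at about 25% in these data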;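 note: 0% = ATP challenge with DMSO and 100% = DMSO without ATP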
OX1R HTRF confirm: confirmation of human orexin 1 receptor antagonists, HTRF format; shares compounds with OX1R antag-1; OX1R-expressing cells, HTRF antagonist assay; inhibition, % at 6.6 µM; hit rate 49% among 1,800; AID 492964; in the data active = inhibition above about 55%;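 note: CHO cells expressing OX1R stimulated with orexin A at about EC80; 0% = agonist challenge alone and 100% = reference antagonist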
CHO-K1 HTRF: counter-screen: parental CHO-K1 HTRF response | shares compounds with OX1R antag-1 | inhibition, % at 6.6 µM | hit rate 48% among 1,800 | parental CHO-K1 cells, HTRF counterscreen; in the data active = inhibition above about 17%;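 note: 0% = agonist challenge with vehicle and 100% = vehicle alone without agonist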
An asterisk follows results filed as active; . = no result shown.

SMILES	OX1R antag-1	GalR3 antagonist	GPR7 antagonist	CHO parental Ca	OX1R antag-2	OX1R Fluo8 conf	CHO Ca counter	OX1R HTRF confirm	CHO-K1 HTRF
O=S(=O)(CCSc1nc2ccccc2o1)c1nc2ccccc2s1	41.1*	-12.3	-6.0	-1.2	61.6*	13.8	14.4	36.9	-4.2
OCCn1c(SCCOc2ccccc2F)nc2ccccc21	104.7*	-2.4	-3.7	-16.7	52.3*	10.6	-7.5	49.5	-5.1
CCOC(=O)c1c(C)[nH]c(C(=O)NCc2ccco2)c1C	10.0	.	-7.0	-5.3	-15.0	.	.	.	.
Cc1cc(N/N=C/c2ccccc2O)nc(-c2ccccc2O)n1	90.1*	-11.8	1.9	24.9	54.2*	9.3	1.0	21.6	4.7
O=C(Cc1ccc([N+](=O)[O-])cc1)Nc1cccc(C(=O)N2CCCCC2)c1	9.9	-3.9	.	-10.2	-4.2	.	.	.	.
COc1ccc(CN(C(=O)CN2C(=O)C(C)Oc3ccccc32)C2CCCC2)c(OC)c1 (stereo unspecified)	83.7*	.	-5.6	-28.8	59.0*	24.2	-12.9	76.7*	3.8
Cc1nnc(N/N=C/c2cccc(C(F)(F)F)c2)n1N	22.1	-7.4	-9.5	-9.4	-1.0	.	.	.	.
CC(NS(=O)(=O)c1ccc(OCC(=O)Nc2cccc([N+](=O)[O-])c2)cc1)c1ccccc1 (stereo unspecified)	66.4*	-4.7	2.3	46.1	54.1*	60.4*	17.7	69.4*	8.2
Cc1cc(SCC(=O)OC(C)C(=O)N(C)c2ccccc2)nc2ccccc12 (stereo unspecified)	38.0*	-0.5	.	-25.6	48.1*	15.2	0.9	60.8*	0.3
c1coc(CNc2nc3nonc3nc2NCc2ccco2)c1	73.1*	-2.5	-8.6	25.5	35.4	-2.5	-6.7	28.0	-15.0
COc1ccccc1CNS(=O)(=O)c1ccc2c(c1)CC(C)N2C(=O)C1CC1 (stereo unspecified)	33.3	-5.8	18.2	-3.1	16.9	.	.	.	.
COCCN1C(=O)CCC1(C)c1nnnn1-c1ccc2ccccc2c1 (stereo unspecified)	.	-5.0	.	.	.	.	.	.	.
Cc1ccc(S(=O)(=O)N2[C@@H](c3cccc(Cl)c3)C(C(=O)O)=CC[C@H]2c2ccc(C(C)C)cc2)cc1	69.9*	-3.7	.	10.1	36.4	24.4	0.0	76.8*	7.4
CN(CC(=O)Nc1c(Cl)cccc1Cl)C(=O)c1ccccc1-c1nc2ccccc2s1	38.0	-5.0	.	-32.9	-45.1	.	.	.	.
CN(Cc1c(C(=O)N/N=C/c2cccc(O)c2)nnn1-c1nonc1N)c1ccccc1	87.3*	.	0.6	9.4	84.1*	70.7*	10.6	88.4*	-0.9
COc1ccc(/C=C/c2nc(N)nc(-c3ccccc3O)n2)cc1OC	86.7*	-4.7	-12.7	-1.8	63.1*	69.5*	-7.1	91.8*	6.1
Cc1cccc(C)c1NC(=O)CNC(=O)c1cccc(S(=O)(=O)NCc2cccs2)c1	5.3	-7.4	.	-25.0	4.2	.	.	.	.
COc1ccc(/C=C2\C(=O)NC(=S)N2C(=O)c2ccc(F)cc2)cc1	28.2	-10.5	5.1	23.1	42.2	20.0	23.8	.	.
CC1(C)CSC(=NCCc2ccccc2)N1	23.4	-8.1	-4.3	0.0	-8.2	.	.	.	.
CN(CC(=O)Nc1nc2ccccc2s1)S(=O)(=O)c1ccc(Cl)cc1	16.3	-3.4	-2.3	8.0	-4.3	.	.	.	.
Cc1nc2ccc3nc(NC(=O)c4ccco4)sc3c2s1	72.1*	-6.6	-5.9	-18.3	61.5*	23.2	-5.1	84.4*	1.6
O=C(Nc1ccc2nn(-c3ccccc3)nc2c1)c1cccs1	83.4*	-4.0	-6.0	1.2	33.5	26.2	-1.5	55.4*	-1.4
